Test results: article PMC3049929 (Journal of medicinal chemistry, 2008)
Where two headings read alike, the source gives them in different places. Values belong to the compound of their own block, whether it stands above or below them.

Tests used:
[1] = system: P. falciparum 3D7 (chloroquine-sensitive); details: strain 3D7, infected erythrocytes; previously published data ref 26, 27; cited from earlier work
[2] = system: P. falciparum K1 (chloroquine-resistant, pyrimethamine-resistant); details: strain K1, infected erythrocytes; previously published data ref 26, 27; cited from earlier work
[3] = target: T1, PfPFT (P. falciparum protein farnesyltransferase) (Plasmodium falciparum, UniProt Q5EI73+Q5EI74); assay: PfPFT [3H] scintillation proximity assay; format: biochemical; details: for inhibition at 0.05 µM: read-out: Inhibition of PfFTase (%) 50 nM; for Inhibition of PfFTase (%) 50 nM: 50 nM inhibitor concentration
[4] = system: P. falciparum K1 (chloroquine-resistant, pyrimethamine-resistant); format: cell-based; details: Plasmodium falciparum, K1, Erythrocyte, 48 h, read-out: ED50 (nM) K1
How it was run: (§1)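 Parasites cultured in type A+ human erythrocytes (2% hematocrit) in RPMI-1640 with 20% heat-inactivated type A+ human plasma, under 5% CO2/5% O2/90% N2. Test compound in DMSO added to culture at 0.5% parasitemia and 0.5% hematocrit. Incubated 37 °C for 48 h, then [8-3H]hypoxanthine (0.3 µCi) added for a further 24 h. Cells harvested to filter mats and counted by β-scintillation. Uninfected-erythrocyte background subtracted; DMSO-only wells taken as 100% growth. ED50 from linear regression of incorporation vs concentration.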

rat PFT = rat PFT (Rattus norvegicus, UniProt Q02293+Q04631); assay: rat PFT [3H] scintillation proximity assay; format: biochemical
[5] = system: PfPFT (P. falciparum protein farnesyltransferase); assay: PfPFT [3H] scintillation proximity assay; format: biochemical; details: rat PFT IC50 / PfPFT IC50
[6] = system: P. falciparum 3D7 (chloroquine-sensitive); format: cell-based; details: Plasmodium falciparum, 3D7, Erythrocyte, 48 h, read-out: ED50 (nM) 3D7
How it was run: as §1

[7] = incubation with liver microsomes; cited from earlier work
[8] = target: T1, PfPFT (P. falciparum protein farnesyltransferase); details: 50 nM inhibitor concentration; previously published data ref 26, 27; cited from earlier work

SMILES: Cn1cnc(S(=O)(=O)N(CCN(Cc2cncn2C)c2ccc(C#N)cc2)CC2CCN(c3ncccn3)CC2)c1 [1e]
ED50 (nM) 3D7 [1]: 130 nM | ED50 (nM) K1 [2]: 85 nM

SMILES: Cn1cnc(S(=O)(=O)N(CCC(=O)N(Cc2cncn2C)c2ccc(C#N)cc2)Cc2ccccc2)c1 [5a, 3-[Benzyl-(1-methyl-1H-imidazole-4-sulfonyl)amino]-N-(4-cyanophenyl)-N-(3-methyl-3H-imidazol-4-ylmethyl)propanamide]
inhibition at 0.05 µM [3]: 0%

SMILES: Cn1cnc(S(=O)(=O)N(CC2CCN(C(=O)OC(C)(C)C)CC2)[C@H]2CC[C@@H](N(Cc3cncn3C)c3ccc(C#N)cc3)CC2)c1 [10d, (±)-[N-(N-tert-Butoxycarbonylpiperidin-4-ylmethyl)-N-{cis-4-[(4-cyanophenyl)(3-methyl-3H-imidazol-4-ylmethyl)amino]cyclohexyl}]-1-methyl-1H-imidazole-4-sulfonamide]
IC50 [4]: 650 nM | Inhibition of PfFTase (%) 50 nM [3]: no inhibitory activity | inhibition at 0.05 µM [3]: 0%

SMILES: Cn1cnc(S(=O)(=O)N(CC(=O)N(Cc2cncn2C)c2ccc(C#N)cc2)CC2CCN(C(=O)OC(C)(C)C)CC2)c1 [4d, 2-[(N-tert-Butoxycarbonylpiperidin-4-ylmethyl)(1-methyl-1H-imidazole-4-sulfonyl)amino]-N-(4-cyanophenyl)-N-(3-methyl-3H-imidazol-4-ylmethyl)acetamide]
inhibition at 0.05 µM [3]: 0%

SMILES: Cn1cnc(S(=O)(=O)N(CC2CCN(C(=O)OC(C)(C)C)CC2)[C@H]2CCC[C@@H]2N(Cc2cncn2C)c2ccc(C#N)cc2)c1 (racemic) [7d, (±)-[N-(N-tert-Butoxycarbonylpiperidin-4-ylmethyl)-N-{trans-2-[(4-cyanophenyl)(3-methyl-3H-imidazol-4-ylmethyl)amino]cyclopentyl}]-1-methyl-1H-imidazole-4-sulfonamide]
IC50 [4]: 600 nM | IC50 (rat PFT): > 1000 nM | Selectivity (ratio of rat to P. falciparum PFT IC50 values) [5]: >100 fold

SMILES: Cn1cnc(S(=O)(=O)N(CC(=O)N(Cc2cncn2C)c2ccc(C#N)cc2)Cc2ccccc2)c1 [4a, 2-[Benzyl(1-methyl-1H-imidazole-4-sulfonyl)amino]-N-(4-cyanophenyl)-N-(3-methyl-3H-imidazol-4-ylmethyl)acetamide]
inhibition at 0.05 µM [3]: 0%

IC50 [4]: 750 nM | IC50 [6]: 2600 nM
SMILES: Cn1cnc(S(=O)(=O)N(CC2CCN(c3ncccn3)CC2)[C@H]2CCC[C@@H]2N(Cc2cncn2C)c2ccc(C#N)cc2)c1 (racemic) [7e, (±)-[N-{N-(2-Pyrimidinyl)-piperidin-4-ylmethyl}-N-{trans-2-[(4-cyanophenyl)(3-methyl-3H-imidazol-4-ylmethyl)amino]cyclopentyl}]-1-methyl-1H-imidazole-4-sulfonamide]

SMILES: Cn1cnc(S(=O)(=O)N(CCN(Cc2cncn2C)c2ccc(C#N)cc2)CC2CCN(C(=O)OC(C)(C)C)CC2)c1 [1d]
ED50 (nM) 3D7 [1]: 88 nM | ED50 (nM) K1 [2]: 54 nM | metabolic stability [7]: limited

SMILES: Cn1cnc(S(=O)(=O)N(CCC(=O)N(Cc2cncn2C)c2ccc(C#N)cc2)CC2CCN(C(=O)OC(C)(C)C)CC2)c1 [5d, 3-[(N-tert-Butoxycarbonylpiperidin-4-ylmethyl)(1-methyl-1H-imidazole-4-sulfonyl)amino]-N-(4-cyanophenyl)-N-(3-methyl-3H-imidazol-4-ylmethyl)propanamide]
inhibition at 0.05 µM [3]: 0%

IC50 [4]: 2800 nM | IC50 [6]: 2800 nM
SMILES: Cc1ccccc1CN([C@@H]1CCC[C@@H]1N(Cc1cncn1C)c1ccc(C#N)cc1)S(=O)(=O)c1cn(C)cn1 (racemic) [6b, (±)-[N-(2-Methylbenzyl)-N-{cis-2-[(4-cyanophenyl)(3-methyl-3H-imidazol-4-ylmethyl)amino]cyclopentyl}]-1-methyl-1H-imidazole-4-sulfonamide]

IC50 [4]: 2500 nM | IC50 [6]: 2400 nM
SMILES: Cn1cnc(S(=O)(=O)N(Cc2ccsc2)[C@H]2CC[C@@H](N(Cc3cncn3C)c3ccc(C#N)cc3)C2)c1 (racemic) [8c, (±)-[N-(Thiophen-3-ylmethyl)-N-{cis-3-[(4-cyanophenyl)(3-methyl-3H-imidazol-4-ylmethyl)amino]cyclopentyl}]-1-methyl-1H-imidazole-4-sulfonamide]

IC50 [4]: 1500 nM | IC50 [6]: 2600 nM
SMILES: Cn1cnc(S(=O)(=O)N(CC2CCN(c3ncccn3)CC2)[C@@H]2CC[C@@H](N(Cc3cncn3C)c3ccc(C#N)cc3)C2)c1 (racemic) [9e, (±)-[N-{N-(2-Pyrimidinyl)-piperidin-4-ylmethyl}-N-{trans-3-[(4-cyanophenyl)(3-methyl-3H-imidazol-4-ylmethyl)amino]cyclopentyl}]-1-methyl-1H-imidazole-4-sulfonamide]

IC50 [4]: 2200 nM | IC50 [6]: 2400 nM
SMILES: Cc1ccccc1CN([C@@H]1CC[C@@H](N(Cc2cncn2C)c2ccc(C#N)cc2)C1)S(=O)(=O)c1cn(C)cn1 (racemic) [9b, (±)-[N-(2-Methylbenzyl)-N-{trans-3-[(4-cyanophenyl)(3-methyl-3H-imidazol-4-ylmethyl)amino]cyclopentyl}]-1-methyl-1H-imidazole-4-sulfonamide]

IC50 [4]: 720 nM | IC50 [6]: 600 nM
SMILES: Cn1cnc(S(=O)(=O)N(CC2CCN(c3ncccn3)CC2)[C@H]2CC[C@@H](N(Cc3cncn3C)c3ccc(C#N)cc3)C2)c1 (racemic) [8e, (±)-[N-{N-(2-Pyrimidinyl)-piperidin-4-ylmethyl}-N-{cis-3-[(4-cyanophenyl)(3-methyl-3H-imidazol-4-ylmethyl)amino]cyclopentyl}]-1-methyl-1H-imidazole-4-sulfonamide]

SMILES: Cn1cnc(S(=O)(=O)N(CC2CCN(C(=O)OC(C)(C)C)CC2)[C@@H]2CC[C@@H](N(Cc3cncn3C)c3ccc(C#N)cc3)C2)c1 (racemic) [9d, (±)-[N-(N-tert-Butoxycarbonylpiperidin-4-ylmethyl)-N-{trans-3-[(4-cyanophenyl)(3-methyl-3H-imidazol-4-ylmethyl)amino]cyclopentyl}]-1-methyl-1H-imidazole-4-sulfonamide]
IC50 [4]: 80 nM | IC50 [6]: 310 nM

SMILES: Cn1cnc(S(=O)(=O)N(CCN(Cc2cncn2C)c2ccc(C#N)cc2)Cc2ccccc2)c1 [1a]
ED50 (nM) 3D7 [1]: 349 nM | ED50 (nM) K1 [2]: 375 nM

SMILES: Cn1cnc(S(=O)(=O)N(CCN(Cc2cncn2C)c2ccc(C#N)cc2)Cc2ccsc2)c1 [1c]
Inhibition of PfFTase (%) 50 nM [8]: 100% | ED50 (nM) 3D7 [1]: 150 nM | ED50 (nM) K1 [2]: 240 nM

SMILES: Cn1cnc(S(=O)(=O)N(CC2CCN(C(=O)OC(C)(C)C)CC2)[C@H]2CC[C@H](N(Cc3cncn3C)c3ccc(C#N)cc3)CC2)c1 [11d, (±)-[N-(N-tert-Butoxycarbonylpiperidin-4-ylmethyl)-N-{trans-4-[(4-cyanophenyl)(3-methyl-3H-imidazol-4-ylmethyl)amino]cyclohexyl}]-1-methyl-1H-imidazole-4-sulfonamide]
IC50 [4]: 1200 nM | Inhibition of PfFTase (%) 50 nM [3]: no inhibitory activity | inhibition at 0.05 µM [3]: 0%

IC50 [4]: 2500 nM | IC50 [6]: 3000 nM
SMILES: Cn1cnc(S(=O)(=O)N(CC2CCN(c3ncccn3)CC2)[C@@H]2CCC[C@@H]2N(Cc2cncn2C)c2ccc(C#N)cc2)c1 (racemic) [6e, (±)-[N-{N-(2-Pyrimidinyl)-piperidin-4-ylmethyl}-N-{cis-2-[(4-cyanophenyl)(3-methyl-3H-imidazol-4-ylmethyl)amino]cyclopentyl}]-1-methyl-1H-imidazole-4-sulfonamide]

IC50 [4]: 75 nM | IC50 [6]: 180 nM
SMILES: Cn1cnc(S(=O)(=O)N(CC2CCN(c3ncccn3)CC2)CC(C)(C)N(Cc2cncn2C)c2ccc(C#N)cc2)c1 [3e, [N-{N-(2-Pyrimidinyl)-piperidin-4-ylmethyl}-N-{(4-cyanophenyl)(3-methyl-3H-imidazol-4-ylmethyl)amino}-2,2-dimethylethyl]-1-methyl-1H-imidazole-4-sulfonamide]

SMILES: Cn1cnc(S(=O)(=O)N(CC2CCN(C(=O)OC(C)(C)C)CC2)[C@@H]2CCC[C@@H]2N(Cc2cncn2C)c2ccc(C#N)cc2)c1 (racemic) [6d, (±)-[N-(N-tert-Butoxycarbonylpiperidin-4-ylmethyl)-N-{cis-2-[(4-cyanophenyl)(3-methyl-3H-imidazol-4-ylmethyl)amino]cyclopentyl}]-1-methyl-1H-imidazole-4-sulfonamide]
IC50 (rat PFT): > 1000 nM | IC50 [6]: 3000 nM | Selectivity (ratio of rat to P. falciparum PFT IC50 values) [5]: >2.9 fold

SMILES: Cc1ccccc1CN(CCN(Cc1cncn1C)c1ccc(C#N)cc1)S(=O)(=O)c1cn(C)cn1 [1b]
ED50 (nM) 3D7 [1]: 93 nM | ED50 (nM) K1 [2]: 150 nM
